From ChEMBL document CHEMBL1123442 (J Med Chem, 1986)

Columns and labels:
HCT-8 = test: In vitro for cytotoxicity against human colon tumor cells (HCT-8) in culture; assay type: functional, cell-based
L1210 = test: In vitro for cytotoxicity against murine leukemia cells (L1210); assay type: functional, cell-based; details: Mus musculus
[1] = tested on: Lewis lung carcinoma cell line; test: In vivo for antitumor activity against Lewis lung carcinoma; assay type: functional, Mus musculus
How it was run: (§1)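 Mice inoculated intravenously with 10^6 Lewis lung carcinoma cells, then drug intraperitoneally in 0.1 mL 30% v/v ethanol-water on days 5, 9 and 13. D50 (mg/kg per day for 50% ILS) taken from dose-response graph. ILS at optimal dose versus untreated tumor-bearing controls. Survivors counted at 40 days.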

[2] = tested on: Lewis lung carcinoma cell line; test: Evaluated in vivo for antitumor activity against Lewis lung carcinoma; assay type: functional, Mus musculus; how it was run: as §1
P388 [3] = test: In vivo for antitumor activity against P388 leukemia.; assay type: functional, Mus musculus
How it was run: (§2)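 Mice given 10^6 P388 leukemia cells intraperitoneally, then drug intraperitoneally in 0.1 mL 30% v/v ethanol-water on days 1, 5 and 9. D50 (mg/kg per day giving 50% ILS) read from dose-response graph. ILS at optimal dose versus untreated controls. Long-term survival counted at 30 days.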

P388 [4] = test: In vivo for antitumor activity against P388 leukemia; assay type: functional, Mus musculus; how it was run: as §2
poly[d(A-T)] = test: Binding constant relative to amsacrine (Δlog K) for DNA binding by ethidium bromide displacement; details: Bos taurus
[5] = tested on: Lewis lung carcinoma cell line; test: Evaluated in vivo for antitumor activity against Lewis lung carcinoma; g denotes ILS of 50% could not be reached at any dose level; assay type: functional, organism-based; details: Mus musculus; how it was run: as §1

SMILES	IC50 (HCT-8) [nM]	IC50 (L1210) [nM]	ILSmax [1] [%]	OD [1] [mg/kg]	D50 [2] [mg/kg]	OD (P388 [3]) [mg/kg]	D50 (P388 [4]) [mg/kg]	ILSmax (P388 [4]) [%]	Δlog K (poly[d(A-T)])	D50 [5]
CNc1cc(NS(C)(=O)=O)ccc1Nc1c2ccccc2nc2cc(F)ccc12	460	94	79	45	20	45	15	157		
COc1cc(NS(C)(=O)=O)ccc1Nc1c2ccccc2nc2c(Cl)cccc12									0.19	
COc1cc(NS(C)(=O)=O)ccc1Nc1c2ccccc2nc2ccc(C)cc12									-0.22	
CNc1cc(NS(C)(=O)=O)ccc1Nc1c2ccccc2nc2c(C)cccc12	79	53	139	20	8.9	13.3	3	157		
CNc1cc(NS(C)(=O)=O)ccc1Nc1c2ccccc2nc2ccccc12				30		13.3				
CNc1cc(NS(C)(=O)=O)ccc1Nc1c2ccccc2nc2c(Cl)cccc12	740	690	59	100	80	100	65	64		
CNc1cc(NS(C)(=O)=O)ccc1Nc1c2ccc(Cl)cc2nc2c(C)cccc12	73	15	126	30	8	13.3	5	128		
CNc1cc(NS(C)(=O)=O)ccc1Nc1c2cccc(C)c2nc2c(C)cccc12	190	91	125	65	25	45	6	202		
CNc1cc(NS(C)(=O)=O)ccc1Nc1c2cccc(OC)c2nc2c(OC)cccc12	160	130	116	65	30	150	25	14		
CNc1cc(NS(C)(=O)=O)ccc1Nc1c2ccccc2nc2cc(C)ccc12	59	19	41	8.9		8.9	3.5	88	6.71	ILS of 50% could not be reached
COc1cc(NS(C)(=O)=O)ccc1Nc1c2ccccc2nc2c(C)cccc12									0.46	
CNC(=O)c1cccc2c(Nc3ccc(NS(C)(=O)=O)cc3OC)c3ccccc3nc12									-0.03	
CNc1cc(NS(C)(=O)=O)ccc1Nc1c2ccc(OC)cc2nc2c(C)cccc12	29	16	50	4	4	1.8	0.3	166		
CNC(=O)c1ccc2c(Nc3ccc(NS(C)(=O)=O)cc3NC)c3ccccc3nc2c1	> 104	> 1600				65	30	62		
COc1cc(NS(C)(=O)=O)ccc1Nc1c2ccccc2nc2cc(Br)ccc12									0.72	
COc1cc(NS(C)(=O)=O)ccc1Nc1c2ccccc2nc2c(OC)cccc12									0.37	
COc1cc(NS(C)(=O)=O)ccc1Nc1c2ccccc2nc2cc(F)ccc12									-0.03	
CNC(=O)c1cccc2c(Nc3ccc(NS(C)(=O)=O)cc3NC)c3cccc(OC)c3nc12	> 1000	320	34	65		65	30	148	6.92	ILS of 50% could not be reached
COc1cc(NS(C)(=O)=O)ccc1Nc1c2ccccc2nc2cc(I)ccc12									0.78	
CNc1cc(NS(C)(=O)=O)ccc1Nc1c2ccccc2nc2c(OC)cccc12	140	130	153	45	19	45	5	170		
COc1cc(NS(C)(=O)=O)ccc1Nc1c2ccccc2nc2ccc(Cl)cc12									-0.08	

SMILES	IC50 (HCT-8) [nM]	IC50 (L1210) [nM]	ILSmax [1] [%]	OD [1] [mg/kg]	D50 [2] [mg/kg]	OD (P388 [3]) [mg/kg]	D50 (P388 [4]) [mg/kg]	ILSmax (P388 [4]) [%]	Δlog K (poly[d(A-T)])	D50 [5]
CNc1cc(NS(C)(=O)=O)ccc1Nc1c2ccc(F)cc2nc2c(OC)cccc12	370	200	85	65	45	65	20	100		
CNc1cc(NS(C)(=O)=O)ccc1Nc1c2ccc(F)cc2nc2c(C)cccc12	150	150	143	45	25	45	6	152		
CNc1cc(NS(C)(=O)=O)ccc1Nc1c2ccccc2nc2c(F)cccc12	690	400	55	65	60	45	20	152		
CNc1cc(NS(C)(=O)=O)ccc1Nc1c2ccccc2nc2ccc(C)cc12	1700	550	200	100		100	55	8	5.89	ILS of 50% could not be reached
CNc1cc(NS(C)(=O)=O)ccc1Nc1c2ccc(Br)cc2nc2c(OC)cccc12	150	41	111	65	40	65	9	174		
CNc1cc(NS(C)(=O)=O)ccc1Nc1c2ccccc2nc2cc(OC)ccc12	180	35	75	20	15	8.9	4.5	132		
COc1cc(NS(C)(=O)=O)ccc1Nc1c2ccccc2nc2cc(Cl)ccc12									0.49	
COc1ccc2c(Nc3ccc(NS(C)(=O)=O)cc3OC)c3ccccc3nc2c1									0.26	
CNc1cc(NS(C)(=O)=O)ccc1Nc1c2ccccc2nc2cc(Br)ccc12	140	38	49	20		66	5	136	6.99	ILS of 50% could not be reached
CNc1cc(NS(C)(=O)=O)ccc1Nc1c2ccc(C)cc2nc2c(OC)cccc12	70	65	194	20	10	13.3	5.5	122		
CNc1cc(NS(C)(=O)=O)ccc1Nc1c2ccccc2nc2cc(Cl)ccc12	170	24	98	20	15	30	10	149		
COc1cc(NS(C)(=O)=O)ccc1Nc1c2ccccc2nc2ccccc12 [AMSACRINE]										ILS of 50% could not be reached
CNc1cc(NS(C)(=O)=O)ccc1Nc1c2ccccc2nc2c(C)c(C)ccc12	76	43	155	20	10	13.3	7	148		
CNC(=O)c1cccc2c(Nc3ccc(NS(C)(=O)=O)cc3NC)c3ccccc3nc12	1800	56	91	45	6.8	65	30	82		
CNc1cc(NS(C)(=O)=O)ccc1Nc1c2ccc(Cl)cc2nc2c(OC)cccc12	143	120	159	45	13	65	20	236		
CNC(=O)c1cccc2c(Nc3ccc(NS(C)(=O)=O)cc3NC)c3cccc(C)c3nc12	353	82	62	30	25	13.3	6	94		
CNc1cc(NS(C)(=O)=O)ccc1Nc1c2ccc(C)cc2nc2c(C)cccc12	24	19	93	5.9	4.2	5.9	2	92		
COc1ccc2[nH]c3ccccc3c(=Nc3ccc(NS(C)(=O)=O)cc3OC)c2c1									-0.08	
COc1cc(NS(C)(=O)=O)ccc1Nc1c2ccccc2nc2cc(C)ccc12									0.38	
CNC(=O)c1cccc2c(Nc3ccc(NS(C)(=O)=O)cc3OC)c3cccc(C)c3nc12 [ASULACRINE]				30		20				
